Shown are actives, neighbours in structure and some others; about 29% of the full set was active somewhere.
CYP2C19 inh: inhibitors of human CYP2C19. P33261. CYP2C19 Supersomes, luciferin-H EGE luminescence, 30 min. inhibition, % at 5 µM. 21% of 96,000 active;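 active means CYP2C19 inhibition above a set limit at 5 µM in the primary screen, cut at about 50% in these data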;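 further: plate controls were negative control wells for no effect and 2.5 mM tranylcypromine positive control for full effect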
Target sequence (P33261 whole entry, looked up): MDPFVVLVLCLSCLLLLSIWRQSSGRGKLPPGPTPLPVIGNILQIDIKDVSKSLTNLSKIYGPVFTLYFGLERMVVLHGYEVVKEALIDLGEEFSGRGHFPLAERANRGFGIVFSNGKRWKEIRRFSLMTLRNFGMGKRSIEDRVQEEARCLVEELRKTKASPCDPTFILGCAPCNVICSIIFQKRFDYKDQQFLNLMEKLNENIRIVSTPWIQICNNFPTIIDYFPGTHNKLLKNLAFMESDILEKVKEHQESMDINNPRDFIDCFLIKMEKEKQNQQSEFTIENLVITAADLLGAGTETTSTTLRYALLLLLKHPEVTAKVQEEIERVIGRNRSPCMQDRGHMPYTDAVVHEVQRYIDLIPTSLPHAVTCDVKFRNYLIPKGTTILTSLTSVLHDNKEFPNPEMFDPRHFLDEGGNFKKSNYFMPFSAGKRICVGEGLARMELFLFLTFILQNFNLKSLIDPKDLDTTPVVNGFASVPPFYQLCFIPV
Ecoli tolC: blocks growth of E. coli BW25113 tolC mutant; OD615; growth inhibition, % at 10 µM (by protocol); 2.2% of 65,000 active; AID 573;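 active means growth inhibition at or above a cutoff equal to the mean over every tested compound plus 3 SD, cut at about 60% in these data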;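 further: growth measured after 20 h incubation at 37 °C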
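Doses: one dose of 10 µM final / Material: E. coli BW25113 ΔtolC::kan, tolC deletion mutant strain / Buffer or medium: LB with kanamycin 50 µg/mL / Evaluation: percent growth inhibition / Detection: optical density read at 615 nm / Incubation: 37 °C, 20 h exposure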
CYP2C19 activ: cytochrome P450 2C19 (human) activation; AID 1025; activation factor at 5 µM; recombinant CYP2C19, luciferin-H EGE luminescence; stronger effect = higher value; 0 = fully inhibited enzyme, 1 = untreated enzyme; 96,000 tested, under 10 active;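 active means activation factor of at least 2 at 5 µM in the primary screen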;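 further: 0 = wells with 2.5 mM tranylcypromine and 1 = vehicle-only wells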
CYP2C9 inh: inhibitors of human CYP2C9. CYP2C9 Supersomes, luciferin-H conversion, luminescence. inhibition, % at 5 µM. 20% of 96,000 active;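 active means blocking of liver enzyme CYP2C9 beyond about 50% at 5 µM, limit read from the data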
CYP2C9 act: activators of human CYP2C9; 1.4% of 96,000 active; recombinant CYP2C9, luciferin-H conversion, luminescence; stronger effect = higher value; factor 1 = untreated enzyme, 0 = blocked; activation factor at 5 µM; P11712;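 active means activation factor of 2 or more for CYP2C9 at a 5 µM dose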;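 further: 0 = sulfaphenazole-blocked wells and 1 = vehicle-only wells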
Ecoli WT expand: E. coli BW25113 growth inhibition, expanded screen; OD600 absorbance; growth inhibition, % at 100 µM; 0.15% of 98,000 active;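 active means growth inhibition above about 50% at one test dose, limit read from the data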;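 further: growth measured after 20 h incubation at 37 °C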
The depositor's hits bear a star.

Screening Cc1ccc(C)c(Cn2cnc3c(cnn3C(C)(C)C)c2=O)c1 returned CYP2C19 inh 97*, Ecoli tolC 16, CYP2C19 activ 0, CYP2C9 inh 35, CYP2C9 act 0.6 and Ecoli WT expand 7.
Cn1c2ccc(F)cc2c2ncn(Cc3ccco3)c(=O)c21 was read as CYP2C19 inh 51*, CYP2C19 activ 0.5, CYP2C9 inh 61*, CYP2C9 act 0.4 and Ecoli WT expand 5.
Cc1onc(-c2c(F)cccc2Cl)c1C(=O)N1CCCc2ccccc21 was read as CYP2C19 inh 66*, Ecoli tolC 22, CYP2C19 activ 0.3, CYP2C9 inh 26, CYP2C9 act 0.7 and Ecoli WT expand 4.
Cc1cccc(N2CCN(C(=O)c3ccncc3)CC2)c1C was read as CYP2C19 inh 100*, Ecoli tolC 10, CYP2C19 activ 0, CYP2C9 inh 86*, CYP2C9 act 0.1 and Ecoli WT expand -6.
CCC(=NCc1ccco1)c1c(C(F)(F)F)[nH]n(-c2nc3ccccc3s2)c1=O was read as CYP2C19 inh 64*, CYP2C19 activ 0.4, CYP2C9 inh 70*, CYP2C9 act 0.3 and Ecoli WT expand 0.
N#CC1=C(N)SC2(CCCCC2)SC1c1ccccc1 (stereo not drawn) was read as CYP2C19 inh 35, Ecoli tolC 2, CYP2C19 activ 0.7, CYP2C9 inh 9, CYP2C9 act 0.9 and Ecoli WT expand 9.
For Cc1c(-c2ccccc2)nc(N)c(C#N)c1-c1ccco1 the results were CYP2C19 inh 69*, Ecoli tolC -17, CYP2C19 activ 0.3, CYP2C9 inh 45, CYP2C9 act 0.5 and Ecoli WT expand -15.
Screening CC(Sc1ccc2c(c1)OCCO2)C(=O)Nc1ncc(Cl)cc1Cl (stereo not drawn) returned CYP2C19 inh 70*, CYP2C19 activ 0.3, CYP2C9 inh 42, CYP2C9 act 0.6 and Ecoli WT expand 2.
O=C(CCN1CCN(c2ccccc2)CC1)Nc1nccs1 was read as CYP2C19 inh 46, Ecoli tolC -17, CYP2C19 activ 0.5, CYP2C9 inh 31, CYP2C9 act 0.7 and Ecoli WT expand 9.
For COc1ccc(OCCCc2c(C)n[nH]c2C)cc1 the results were CYP2C19 inh 85*, CYP2C19 activ 0.2, CYP2C9 inh 69*, CYP2C9 act 0.3 and Ecoli WT expand 4.
Brc1ccccc1OCCOCCOc1cccc2cccnc12 was read as Ecoli WT expand 3.
Screening O=C(COc1ccc2ccccc2c1)NCCn1ccc2ccccc21 returned CYP2C19 inh 44, CYP2C19 activ 0.6, CYP2C9 inh 48, CYP2C9 act 0.5 and Ecoli WT expand -10.
O=C(c1ccccc1)N(Cc1cccs1)C1CCS(=O)(=O)C1 (stereo not drawn) was read as CYP2C19 inh 38, Ecoli tolC 0, CYP2C19 activ 0.6, CYP2C9 inh -5, CYP2C9 act 1 and Ecoli WT expand -16.
For COC(=O)c1cccc(NC(=O)CSc2nnc(C)n2Cc2ccccc2)c1 the results were CYP2C19 inh 70*, Ecoli tolC 8, CYP2C19 activ 0.3, CYP2C9 inh 89*, CYP2C9 act 0.1 and Ecoli WT expand 5.
Screening CCOC(=O)C1=C(C)Nc2ccc(C)cc2S1 returned CYP2C19 inh 66*, CYP2C19 activ 0.3, CYP2C9 inh 31, CYP2C9 act 0.7 and Ecoli WT expand -12.
Screening COc1ccc(NC(=O)NCCCN2CCCC2=O)c(OC)c1 returned CYP2C19 inh 54*, CYP2C19 activ 0.5, CYP2C9 inh 9, CYP2C9 act 0.9 and Ecoli WT expand 4.
Cc1ccc2[nH]c(=O)c(CN(Cc3ccco3)C(=O)c3ccncc3)cc2c1 was read as CYP2C19 inh 100*, Ecoli tolC -4, CYP2C19 activ 0, CYP2C9 inh 96*, CYP2C9 act 0 and Ecoli WT expand -4.
For CSc1nc(-c2ccco2)nn1C(=O)c1ccc(Cl)cc1 the results were CYP2C19 inh -7, CYP2C19 activ 1.1, CYP2C9 inh -5, CYP2C9 act 1.1 and Ecoli WT expand -5.
For COc1ccc(-c2cc3ccccc3n2CC(O)Cn2nc(C)cc2C)cc1 (stereo not drawn) the results were CYP2C19 inh 99*, Ecoli tolC 28, CYP2C19 activ 0, CYP2C9 inh 100*, CYP2C9 act 0 and Ecoli WT expand -7.
For COc1ccc(NC(=O)CCN2CCCCC2)cc1 the results were CYP2C19 inh -4, Ecoli tolC -4, CYP2C19 activ 1, CYP2C9 inh -29, CYP2C9 act 1.3 and Ecoli WT expand -10.
Screening CN(C)c1ccc(C(=O)Nc2nnc(-c3ccc(Cl)cc3)o2)cc1 returned CYP2C19 inh -16, Ecoli tolC 47, CYP2C19 activ 1.2, CYP2C9 inh 2, CYP2C9 act 1 and Ecoli WT expand -18.
For O=C(Nc1ccc(SC(F)F)cc1)c1cccc2nc3ccccc3nc12 the results were CYP2C19 inh -9, CYP2C19 activ 1.1, CYP2C9 inh 12, CYP2C9 act 0.9 and Ecoli WT expand -3.
Screening Cc1cccc(-c2nnc3n2N=C(c2ccccc2)CS3)c1 returned CYP2C19 inh 29, Ecoli tolC 10, CYP2C19 activ 0.7, CYP2C9 inh 50, CYP2C9 act 0.5 and Ecoli WT expand -2.
`N#Cc1cccc(NC(=O)Nc2cccs2)c1` gave CYP2C19 inh 42, Ecoli tolC 16, CYP2C19 activ 0.6, CYP2C9 inh 84*, CYP2C9 act 0.2 and Ecoli WT expand 73*.
`COc1ccccc1NC(=O)Cn1nnc(-c2ccccc2NC(=O)c2cc3ccccc3oc2=O)n1` gave CYP2C19 inh -4, CYP2C19 activ 1, CYP2C9 inh 24, CYP2C9 act 0.8 and Ecoli WT expand -13.
`Cc1nc2sc(C(c3cccs3)N3CCC(C(N)=O)CC3)c(O)n2n1` (stereo not drawn) gave CYP2C19 inh -8, Ecoli tolC -5, CYP2C19 activ 1.1, CYP2C9 inh 26, CYP2C9 act 0.7 and Ecoli WT expand -1.
`O=C(Nc1ccc(F)cc1)C1CCCN(S(=O)(=O)c2cccc3cccnc23)C1` (stereo not drawn) gave CYP2C19 inh 68*, Ecoli tolC 6, CYP2C19 activ 0.3, CYP2C9 inh -74, CYP2C9 act 1.7 and Ecoli WT expand 2.
Screening COc1cccc(N2CCN(c3c4c(nc5ncnn35)CCC4)CC2)c1 returned CYP2C19 inh 25, Ecoli tolC 5, CYP2C19 activ 0.7, CYP2C9 inh 12, CYP2C9 act 0.9 and Ecoli WT expand -6.
CCOC(=O)N1CCC(N2Cc3cccc(C(=O)Nc4cc(F)ccc4F)c3C2=O)CC1 was read as CYP2C19 inh 21, Ecoli tolC -12, CYP2C19 activ 0.8, CYP2C9 inh 78*, CYP2C9 act 0.2 and Ecoli WT expand -9.
